Data taken from ChEMBL document CHEMBL1124869, “Synthesis and anti-HIV activity of several 2'-fluoro-containing pyrimidine nucleosides” (J Med Chem, 1990).
≈ marks a conversion by molar mass, not a printed value. Where “and” joins values, the source holds several entries; their conditions need not be identical. Equal entries are not always repeated.

How the values were obtained:
[1] = system: CCRF-CEM; assay: Cellular toxicity was measured in CEM cells after 8 days.50 tissue culture infectious doses were used.; assay type: functional, Homo sapiens
[2] = system: CCRF-CEM; assay: Antiviral test was performed against HIV (LAV strain) on CEM cells using 50 tissue culture infectious units.; assay type: functional; conditions: Homo sapiens, read-out: ID50 (the source's name)
Method in brief: (§1)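 CEM-SS T cells infected with HIV-1 LAV strain. Inoculum was 50 or 30 tissue culture infectious units, depending on the assay. Viral replication was read as p24 core antigen in the culture supernatant by sandwich ELISA. Activity is expressed as 50% inhibitory dose (ID50) and 50% tissue culture inhibitory dose (TCID50).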

[3] = system: CCRF-CEM; assay: Antiviral test was performed against HIV (LAV strain) on CEM cells using 30 tissue culture infectious units; assay type: functional, Homo sapiens; method in brief: as §1
[4] = species: Homo sapiens; assay: Bone marrow toxicity was measured against human colony forming units-granulocyte monocyte (CFU-GM), concentration is 1.0 uM
Method in brief: (§2)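 Colony formation by normal human granulocyte-monocyte progenitors (CFU-GM) was scored in the presence of 0.1, 1.0 or 10.0 μM drug. Results are given as percent colony survival relative to control, mean ± deviation.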

[5] = species: Homo sapiens; assay: Bone marrow toxicity was measured against human colony forming units-granulocyte monocyte (CFU-GM), concentration is 10.0 uM; method in brief: as §2
[6] = system: T-cell; assay: (§3) In vitro Antiviral activity against T-cell lines; assay type: functional, Homo sapiens
Method in brief: (§4)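 Freshly isolated T cells were stimulated with PHA mitogen and then infected with HIV HTLV-IIIB. Antiviral endpoint was p24 antigen at 10 days postinfection. Cell viability served as the toxicity endpoint.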

[7] = system: Mo; assay: (§5) In vitro Antiviral activity against MO cell lines; assay type: functional; conditions: Homo sapiens, read-out: ID50 (the source's name)
Method in brief: (§6)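 Freshly isolated monocyte/macrophage cells were infected with the monocytotropic HIV Pan Data Strain (PDS). Antiviral endpoint was p24 viral antigen.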

[8] = system: CCRF-CEM; assay: (§7) Antiviral test was performed against HIV (LAV strain) on CEM cells using 30 tissue culture infectious units. T; assay type: functional, Homo sapiens; method in brief: as §1
[9] = system: PBL; assay: (§8) In vitro Antiviral activity against PBL cell lines; assay type: functional, Homo sapiens
[10] = system: T-cell; assay: as §3; assay type: functional; conditions: Homo sapiens, read-out: ID50 (the source's name); method in brief: as §4
[11] = system: U-937; assay: (§9) In vitro Antiviral activity against U937 cell lines; assay type: functional; conditions: Homo sapiens, read-out: ID50 (the source's name)
[12] = system: U-937; assay: as §9; assay type: functional, Homo sapiens
[13] = system: Mo; assay: as §5; assay type: functional, Homo sapiens; method in brief: as §6
[14] = system: PBL; assay: as §8; assay type: functional; conditions: Homo sapiens, read-out: ID50
[15] = system: CCRF-CEM; assay: Cellular toxicity was measured in CEM cells after 8 days; assay type: functional, Homo sapiens
[16] = system: T-cell; assay: (§10) In vitro antiviral activity against T-cells; assay type: functional, Homo sapiens; method in brief: as §4
[17] = (§11) In vitro antiviral activity against (monocyte macrophages) cell lines; assay type: functional; conditions: Homo sapiens; read-out: ID50 (the source's name); method in brief: as §6
[18] = system: T-cell; assay: as §10; assay type: functional; conditions: Homo sapiens, read-out: ID50 (the source's name); method in brief: as §4
[19] = system: U-937; assay: (§12) In vitro antiviral activity against U937 cell lines; assay type: functional; conditions: Homo sapiens, read-out: ID50 (the source's name)
[20] = system: CCRF-CEM; assay: (§13) In vitro antiviral activity against CEM cell lines; assay type: functional, Homo sapiens; method in brief: as §1
[21] = system: PBL; assay: (§14) In vitro antiviral activity against PBL cell lines; assay type: functional; conditions: Homo sapiens, read-out: ID50 (the source's name)
[22] = system: U-937; assay: as §12; assay type: functional, Homo sapiens
[23] = system: CCRF-CEM; assay: as §7; assay type: functional; conditions: Homo sapiens, read-out: ID50 (the source's name); method in brief: as §1
[24] = as §11; assay type: functional, Homo sapiens; method in brief: as §6
[25] = system: CCRF-CEM; assay: as §13; assay type: functional; conditions: Homo sapiens, read-out: ID50 (the source's name); method in brief: as §1
[26] = system: PBL; assay: as §14; assay type: functional, Homo sapiens

## Cc1cn([C@@H]2O[C@H](CO)C=C2F)c(=O)[nH]c1=O
[1]
  cytotoxic concentration in CEM cells: 9.7 µg/mL
[2]
  IC50: > 25 µg/mL

## Cc1cn([C@@H]2O[C@H](CO)[C@@H](N=[N+]=[N-])[C@H]2F)c(=O)[nH]c1=O
[1]
  cytotoxic concentration in CEM cells: 2.6 µg/mL
[2]
  IC50: > 28.5 µg/mL

## Cc1cn([C@@H]2O[C@H](CO)C[C@H]2F)c(=O)[nH]c1=O
[3]
  TCID50: >25 µg/mL
[2]
  IC50: > 25 µg/mL

## Nc1ccn([C@@H]2O[C@H](CO)C[C@@H]2F)c(=O)n1
[4]
  Toxicity: 37.6
[5]
  Toxicity: 0
[6]
  TCID50: 10 µg/mL
[7]
  IC50: 1 µg/mL (≈ 4.36 µM)
[8]
  ID50: 0.9 µg/mL (≈ 3.93 µM)
[9]
  TCID50: 11 µg/mL
[10]
  IC50: 0.33 µg/mL (≈ 1.44 µM)
[1]
  cytotoxic concentration in CEM cells: >23 µg/mL and 61.9 µg/mL
[11]
  IC50: 0.14 µg/mL (≈ 0.611 µM)
[12]
  TCID50: 7.7 µg/mL
[13]
  TCID50: 3.3 µg/mL
[14]
  IC50: < 2 µg/mL
[2]
  IC50: 2.3 µg/mL (≈ 10 µM)

## Nc1ccn([C@@H]2O[C@H](CO)C=C2F)c(=O)n1
[8]
  ID50: 10.9 µg/mL (≈ 48 µM)
[2]
  IC50: 1.3 µg/mL (≈ 5.72 µM)

## O=c1ccn(C2OC(CO)CC2F)c(=O)[nH]1 (stereo not drawn)
[1]
  cytotoxic concentration in CEM cells: 57 µg/mL
[2]
  IC50: > 10 µg/mL

## Nc1ccn([C@H]2CC[C@@H](CO)O2)c(=O)n1 [ZALCITABINE]
[15]
  TCID50: 1.3 µg/mL
[2]
  IC50: 0.007 µg/mL (≈ 0.0331 µM)

## Cc1cn([C@H]2C[C@H](N=[N+]=[N-])[C@@H](CO)O2)c(=O)[nH]c1=O [ZIDOVUDINE]
[16]
  TCID50: 100 µg/mL
[5]
  Toxicity: 23.6
[17]
  IC50: 0.1 µg/mL (≈ 0.374 µM)
[18]
  IC50: 0.033 µg/mL (≈ 0.123 µM)
[19]
  IC50: 0.03 µg/mL (≈ 0.112 µM)
[20]
  TCID50: >3 µg/mL
[21]
  IC50: 0.0003 µg/mL (≈ 0.00112 µM)
[22]
  TCID50: 7.5 µg/mL
[23]
  IC50: 0.53 µg/mL (≈ 1.98 µM)
[24]
  TCID50: 10 µg/mL
[25]
  IC50: 0.03 µg/mL (≈ 0.112 µM)
[2]
  IC50: 0.08 µg/mL (≈ 0.299 µM)
[26]
  TCID50: 3 µg/mL
